Screening results (PubChem BioAssay)
Rows were chosen to be rich in hits. Some 3.7% of all compounds tested hit in one or more screens of this group.
Kir21 inh = inhibitors of mouse Kir2.1 inward-rectifier potassium channel; HEK293-Kir2.1, FluxOR thallium flux fluorescence; active compounds read low; 310,000 compounds, 0.85% hits; Inward rectifier potassium channel 2 (Mus musculus), P35561; B-score at 10 µM;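 active means fluorescence ratio B-score at or below minus 3 SD of library scores, with starting-brightness B-score within 2 SD, cut at about -4.2 in these data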;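 further: channel flux triggered by added potassium and thallium sulfate stimulus; B-score of peak minus minimum fluorescence over baseline after thallium stimulus; more negative B-score means stronger Kir2.1 block with less thallium influx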
KCNQ1 inh = inhibitors of human KCNQ1 channel, primary screen, cell-based, thallium flux, high-throughput. Potassium voltage-gated channel subfamily KQT member 1 (Homo sapiens), P51787. CHO-K1 KCNQ1, FluxOR thallium flux fluorescence; active compounds read high. B-score at 10 µM. 310,000 compounds, 1.3% hits;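 active means compounds whose thallium flux B-score, printed positive for inhibition, exceeds three library SD while starting fluorescence stays within three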;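 further: channel opened by potassium depolarization with thallium stimulus after 20 min compound exposure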
KCNK9 inh = KCNK9 potassium channel inhibitors, primary screen, HEK293 cells, thallium flux. B-score at 10 µM. Potassium channel subfamily K member 9 (Homo sapiens), Q9NPC2. FluxOR thallium flux fluorescence; active compounds read low. 310,000 compounds, 1.2% hits;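 active means ratio B-score over 3 SD below the library mean, with starting fluorescence within 5 SD of its mean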;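 further: negative B-score means less thallium flux so channel inhibition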
Target sequence (Q9NPC2 whole entry, looked up): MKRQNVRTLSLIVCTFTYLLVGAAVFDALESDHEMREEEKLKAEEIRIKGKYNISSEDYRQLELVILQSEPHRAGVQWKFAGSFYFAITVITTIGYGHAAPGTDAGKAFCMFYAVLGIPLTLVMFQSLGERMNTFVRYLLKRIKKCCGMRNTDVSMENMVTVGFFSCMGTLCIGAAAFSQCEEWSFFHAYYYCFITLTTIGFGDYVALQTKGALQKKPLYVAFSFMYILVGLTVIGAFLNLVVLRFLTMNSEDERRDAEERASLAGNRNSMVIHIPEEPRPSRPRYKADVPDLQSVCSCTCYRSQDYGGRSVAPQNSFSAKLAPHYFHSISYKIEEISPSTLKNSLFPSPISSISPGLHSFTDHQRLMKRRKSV
KCNQ1 act = potentiators or activators of KCNQ1 channel, primary screen, cell-based, thallium flux, high-throughput; Potassium voltage-gated channel subfamily KQT member 1 (Homo sapiens), P51787; CHO-K1 KCNQ1, thallium flux FluxOR fluorescence; active compounds read high; B-score at 10 µM; 310,000 compounds, 0.35% hits;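 active means fluorescence ratio B-score, a plate-corrected score, at least three library SD, with initial intensity B-score within 5 SD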
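Doses: Single concentration per compound, DMSO matched to controls | Test system: KCNQ1-transfected CHO-K1 cells | Timing: 90 min dye loading and 20 min compound exposure, both at room temperature | Measured by: Kinetic FluxOR thallium fluorescence, 10-s 1-Hz baseline, 110-s post-stimulus read | Medium: Assay buffer with matched DMSO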
KCNK3 block = human KCNK3 channel inhibitors, primary screen, CHO cells, FluxOR thallium flux, B-score | FluxOR fluorescence; active compounds read low | Potassium channel subfamily K member 3 (Homo sapiens), O14649 | B-score at 10 µM | 340,000 compounds, 0.84% hits | AID 602410, 2012;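 active means B-score under library mean minus 4 SD, starting fluorescence ratio at most library mean plus 5 SD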;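 further: more negative B-score means stronger inhibition of thallium flux through KCNK3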
hERG rescue = hERG rescue from dofetilide block, primary screen, cell-based, CHO-hERG, FluxOR thallium flux, dofetilide IC70; activation (rescue from dofetilide block), less the hit threshold, % at 10 µM; 310,000 compounds, 0.51% hits; AID 1511, 2009; Voltage-gated inwardly rectifying potassium channel KCNH2 (Homo sapiens), Q12809; dofetilide IC70 present;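 active means activation above the mean of controls blocked by dofetilide plus 5 SD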;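 further: thallium influx through hERG after potassium depolarization seen as dye fluorescence rise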
Starred values were filed as active, the others as inactive; i = inactive; / = no result shown.

SMILES | Kir21 inh | KCNQ1 inh | KCNK9 inh | KCNQ1 act | KCNK3 block | hERG rescue
Cc1ccc(C)[n+](CC(=O)N2CCCCC2)c1 | / | / | / | / | i | /
c1coc(CN=C2NC(=NCc3ccco3)c3ccccc32)c1 | -6.2* | i | i | i | i | -7
COCCCNCCCOc1ccc(C(C)(C)c2ccccc2)cc1 | -8.2* | i | i | i | i | -9
CC(=O)N1CCN(C(=O)c2ccc(OC3CCN(CCc4ccccc4)CC3)cc2)CC1 | -0.92 | i | i | i | i | -3
COc1ccc(OC(C)C(=O)N2CCCc3ccccc32)cc1 (centres undefined) | -4.8* | i | i | i | i | -5
Cc1ccc(NC(=O)COc2coc(CN3CCc4ccccc43)cc2=O)cc1Cl | 1.6 | i | i | i | i | 0
c1ccc(COc2ccccc2CNC23CC4CC(CC(C4)C2)C3)cc1 | -9.8* | i | i | i | i | -19
O=S(=O)(NC12CC3CC(CC(C3)C1)C2)c1ccc(F)cc1 | -1.5 | i | i | i | i | -7
O=C(NCCCN1CCOCC1)NC12CC3CC(CC(C3)C1)C2 | -0.39 | 6* | i | i | i | -7
C=CCn1c(O)c(N=NC(=S)Nc2cccc(C)c2)c2ccccc21 | -0.98 | i | i | 40* | i | 19*
CCOc1ccc(N2CC(C(=O)NC3CCCC3)CC2=O)cc1 (centres undefined) | -0.61 | i | i | i | i | -7
CCN1C(=O)/C(=C/c2ccc(N3CCCC3)cc2)NC1=S | -5.8 | 12* | i | i | i | -11
CCCN(CC(=O)Nc1ccccc1Br)CC(=O)Nc1ccc(F)c(F)c1F | -0.63 | i | -7* | i | i | -8
C=CCC1(CC=C)CCCN1C(=O)C1CCC(=O)N(CCc2ccccc2)C1 (centres undefined) | -0.76 | i | i | i | i | -11
CN(c1ccccc1)S(=O)(=O)c1cccc(NC(=O)COc2cccc([N+](=O)[O-])c2)c1 | / | / | / | / | -9.9* | /
C/C(=N\Oc1cccc(F)n1)c1ccc(Cl)cc1Cl | 0.34 | 6* | i | i | i | -8
CCOc1cc(/C=N/n2cnnc2)ccc1OS(=O)(=O)c1ccc(C)cc1 | -5.5* | i | i | i | i | -15
CCOC(=O)C1=C(C)Nc2nnnn2C1c1ccccc1Cl (centres undefined) | / | / | / | / | i | /
COc1cc(C2CC(=O)N(CC(=O)NCC3CCCO3)c3ccccc3S2)cc(OC)c1OC (centres undefined) | -0.84 | i | i | i | i | -9
COc1cc(NC(=O)Cn2cnc(S(=O)(=O)N3CCCC3)c2)cc(OC)c1OC | 0.1 | i | i | i | i | -4
COc1cc2c(cc1OC)CN(c1nc(-c3cccnc3)nc3ccccc13)CC2 | -2.6 | i | -7.5* | i | i | -31
CCOC(=O)C[C@H]1c2ccc(C(F)(F)F)cc2S(=O)(=O)N1C(C)C | -0.88 | i | i | i | i | -6
N#CCC(=O)Nc1ncc(Cc2ccccc2Cl)s1 | -1.1 | i | i | i | i | -15
O=C(c1ccc(S(=O)(=O)N2CCCC2)cc1)N1CCN(c2ccccc2)CC1 | 1.1 | i | i | i | i | -8
COc1ccc(OC)c(C2=C/C(=C/c3ccccn3)C(=O)O2)c1 | -1.4 | i | -7.6* | i | i | -15
SMILES | Kir21 inh | KCNQ1 inh | KCNK9 inh | KCNQ1 act | KCNK3 block | hERG rescue
COc1ccc(S(=O)(=O)N2CCCc3ccccc32)cc1OC | -5.3* | i | i | i | i | -10
CCSc1nnc([C@H](Cc2ccccc2)NC(=O)OC(C)(C)C)o1 | -0.41 | i | i | i | i | -13
O=C(NCC1CCCO1)c1cc2c([nH]c3ccccc32)c(-c2cccc(Br)c2)n1 (centres undefined) | 1 | 11* | i | i | i | -40
C/C(Cn1nnc2ccccc21)=N\NC(=O)c1ccc(Br)cc1 | -1 | i | i | i | i | -15
Cc1[nH]n(-c2ccccc2)c(=O)c1N=Nc1nccs1 | -0.25 | i | i | 78* | i | 114*
CC(=O)Nc1ccccc1C(=O)C(=O)Nc1ccc(Cl)cc1 | 0.83 | i | i | i | i | 8.2*
CC(C)c1ccc(NC(=O)C(c2ccccc2)N(Cc2ccco2)C(=O)CC2NC(=O)NC2=O)cc1 (centres undefined) | 0.28 | 8* | i | i | i | -10
Cc1ccc(C(=O)N(C)CCOc2ccccc2)cc1S(=O)(=O)N1CCOCC1 | / | / | / | / | i | /
O=C(COc1ccc(Cl)cc1)NC1CC1 | 0 | i | i | i | i | 0
Cc1ccc(SCC(=O)Nc2ccccc2N2CCOCC2)cc1 | -12* | i | i | i | i | -12
CCn1c2ccccc2c2cc(/C=N/NC(=O)c3ccc(O)cc3)ccc21 | -4.4* | i | i | i | i | -9
CCN(CC(=O)Nc1c(F)cccc1F)C(=O)C1CCN(S(=O)(=O)c2ccc(C)cc2C)CC1 | 0.24 | i | i | i | i | -9
O=[N+]([O-])c1cc([N+](=O)[O-])c2oc(-c3ccccc3)c(Br)c2c1O | -0.97 | 8* | i | i | i | -20
Cc1ccc(COc2ccsc2C(=O)NN)cc1 | -1.3 | i | i | i | i | -7
COc1ccc(C(=O)CC(=O)C(=O)Nc2ccccc2Cl)cc1 | 0.21 | i | i | i | i | 13*
COc1ccc(C2NCCc3sccc32)cc1 (centres undefined) | 1.5 | i | i | i | i | -1
CCc1ccc(C(c2ccc(CC)cc2)C(Cl)Cl)cc1 | / | / | / | / | i | /
O=C1CN(C(=O)CCCc2c[nH]c3ccccc23)c2ccccc2N1 | -5.7* | i | i | i | i | -8
CCc1nc(SCC(=O)Nc2cc(C)ccc2OC)c2c(C)c(C)sc2n1 | -2.2 | i | -7.7* | i | i | -11
c1ccc(Cn2nnc3c(N4CCN(Cc5ccc6c(c5)OCO6)CC4)ncnc32)cc1 | 0.87 | i | i | i | i | -10
